# High-throughput results deposited in PubChem BioAssay by several laboratories.
# Shown are actives, neighbours in structure and some others; about 5.1% of the full set was active somewhere.
# NF-kB neuron act: raises NF-kB expression in human neuronal cells | hit rate 1.6% among 190,000 | fold change at 12.5 µM | NF-kB reporter expression; active compounds read high; in the data active = fold change above about 3.3
# APP 5'UTR act: activates APP 5'UTR luciferase reporter; SH-SY5Y APP 5'UTR luciferase reporter, luminescence; zero percent = DMSO vehicle wells; AID 1276; activation, % at 2 µM; hit rate 1% among 190,000;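 active = activation above a set limit, based on mean plus 3 SD of controls, cut at about 140% in these data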
# STAT3 act: activators of IL-6 induced STAT3 signaling; U3A cells, IL-6 STAT3-luciferase reporter, luminescence; 100% = signal with IL-6 EC80 alone; activation (% of control), % at 5.6 µM; hit rate 0.91% among 190,000;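 active = activation above the screen-wide mean of compound activation plus 3 SD, cut at about 130% in these data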;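 also: 0% = background luminescence of wells with medium and substrate only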
#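 Test system: Human STAT1-deficient U3A cells with stable STAT3-luciferase reporter | Also added: Interleukin-6, 33 ng/mL | Timing: Compound pre-incubation 1 h before IL-6, then 6 h stimulation at 37 °C | Technique: Luciferase reporter luminescence | Read-out: Percent of IL-6-only median luminescence | Benchmarks: IL-6-only wells as 100% reference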
# STAT3 blocker: inhibitors of IL-6 induced STAT3 signaling; inhibition, % at 5.5 µM; hit rate 0.89% among 190,000; U3A cells, IL-6 STAT3-luciferase reporter, luminescence; host cell line lacks STAT1;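 active = inhibition above the mean inhibition across all screened compounds plus 3 SD, cut at about 44% in these data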;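 also: 0% = DMSO only wells and 100% = 100 µM nifuroxazide control wells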
# STAT1 blocker: reduces IFN-gamma driven STAT1 reporter signal; inhibition, % at 5.5 µM; NIH 3T3 STAT1-luciferase reporter, luminescence; hit rate 0.35% among 200,000;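 active = inhibition above a set limit, the mean inhibition across all tested compounds plus 3 SD, cut at about 34% in these data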;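 also: 0% = IFN-gamma with DMSO and 100% = IFN-gamma with 300 µM nifuroxazide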
# STAT1 act: STAT1 signaling activation; NIH 3T3 STAT1-luciferase reporter, IFN-gamma, luminescence; 100% = IFN-gamma alone, no compound; activation (% of control), % at 5.5 µM; hit rate 2.6% among 200,000;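 active = activation above the screen-wide mean activation plus 3 SD, cut at about 130% in these data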;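 also: raw ratio to IFN-gamma control signal so 100% means no change and 0% no light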
# * hit, by the source's call; x = no result shown.
SMILES,NF-kB neuron act,APP 5'UTR act,STAT3 act,STAT3 blocker,STAT1 blocker,STAT1 act
NS(=O)(=O)c1ccc(CCNC(=O)Cc2ccccc2[N+](=O)[O-])cc1,0.91,-10,133*,-30,6,94
COc1ccc(N(C(=O)c2ccccc2)S(=O)(=O)c2cccs2)cc1,0.97,2,107,4,12,87
COc1ccc(-n2c(-c3cccc(OC)c3)nc(=S)c3c2CCCC3)cc1,1.4,17,97,10,10,91
Cc1ccc(C2/C(=C(/O)c3ccc(Br)cc3)C(=O)C(=O)N2Cc2ccco2)o1 (centres undefined),1.3,3,104,2,3,97
CCc1cc2cc(C(=O)Nc3ccccc3F)sc2s1,2.7,163*,69,42,-50,146*
COc1c(F)c(F)c(C(=O)Nc2ccccc2N2CCN(C(=O)C(C)C)CC2)c(F)c1F,0.88,18,128,-30,7,94
COc1ccc(-n2ncc3c(Nc4cccc(C)c4)ncnc32)cc1,1.7,98,98,9,-19,118
O=C(CS(=O)(=O)c1cccc(Cl)c1)Nc1ccccc1Cl,1.2,8,99,8,-1,101
COc1ccc(NC(=O)c2ccco2)c([N+](=O)[O-])c1,2.5,49,92,5,-41,138*
CCOc1ccc2nc(NC(=O)CSc3ccc(Cl)cc3)sc2c1,1.1,-14,104,-3,3,97
O=C(CSc1nnc2ccccn12)N1CCc2ccccc21,2.4,105,113,-13,-36,135*
Cc1nnc(SCc2cc(=O)[nH]c(Nc3nc(C)c4ccccc4n3)n2)s1,x,-5,97,3,-5,105
Cc1cc(O)ccc1Nc1nc(-c2cccs2)cs1,7.2*,148*,97,12,-22,121
Cc1cc(C)nc(NC(=O)c2cc3ccccc3o2)n1,1.1,-9,90,21,-3,102
Nc1ccc2oc(-c3cccc4ccccc34)nc2c1,0.59,-49,88,18,-13,112
COc1ccc(N2CCN(C(=O)CSc3nc4[nH]ncc4c(=O)n3-c3ccc(Br)cc3)CC2)cc1,3.3*,-2,98,4,20,80
CN(C)/C=N/S(=O)(=O)c1cccn1-c1ncc(C(F)(F)F)cc1Cl,1.1,6,106,0,-9,107
COc1ccc(NC(=O)Nc2ccc(Br)c(C)c2)cc1,1.5,61,103,6,-49,145*
O=C(O)c1ccc(NC(=O)c2cn(-c3ccccc3)nc2-c2ccc(F)cc2)cc1,1.6,11,115,-13,-41,135*
CCCCCOC(=O)C1C2C=CC3(CN(c4ccccc4C)C(=O)C13)O2 (centres undefined),0.99,8,101,5,8,93
O=C(Nc1ccccc1)C1=C[C@@H](c2ccc(Br)cc2)C[C@@H](OCCCCO)O1,1.5,21,x,x,-29,129*
C(=N\N1CCN(c2ccccn2)CC1)/c1ccco1,1.6,5,87,18,-11,110
O=C(O)c1ccc(Nc2nc3c(s2)CCCC3)cc1,3.5*,65,32,80*,69*,36
O=C1Cc2ccccc2C(c2ccccc2)N1 (centres undefined),0.91,-4,98,6,2,98
Cc1ccc(-n2nnnc2C(Cl)(Cl)c2nnnn2-c2ccc(C)cc2)cc1,1.4,-5,100,7,11,90
SMILES,NF-kB neuron act,APP 5'UTR act,STAT3 act,STAT3 blocker,STAT1 blocker,STAT1 act
CCOc1ccc(-c2ccc(SCC(=O)Nc3nnc(C)s3)nn2)cc1,2.6,183*,89,22,-4,103
O=C1C2CCCN2C(c2ccc(F)c(F)c2)N1c1cccc(Cl)c1 (centres undefined),1.1,7,98,7,8,93
Oc1ccc(Cl)cc1C1=NNC(c2ccc(Cl)cc2)C1 (centres undefined),1.3,55,105,-3,-33,130*
COC(=O)/C(=C/c1c[nH]c2ccccc12)[N+](=O)[O-],1.3,14,134*,-32,16,86
CCc1ccc(-c2ccc(SCc3ccccn3)nn2)cc1,2,45,93,14,-46,140*
CCc1nnc(NC(=O)c2ccc(-c3ccc(F)cc3)o2)s1,1.3,2,83,23,-2,100
CC1=CC(C)(C)[N+](C)(C)c2ccc(C)cc21,1,-3,101,2,2,99
CC(=O)c1cccc(NS(=O)(=O)c2ccc(N/C=C\C(=O)c3ccc(C)cc3)cc2)c1,1,4,70,37,14,87
Cc1ccc(NC(=O)C2Cc3ccccc3C(=O)O2)cc1 (centres undefined),1.7,52,92,13,-39,135*
CCCOc1ccc(/C=N/Nc2ccccn2)cc1OC,2.4,118,101,1,-51,148*
Cc1cc(C(=O)NCc2ccco2)no1,1.2,-1,98,3,5,96
COc1ccc(-c2ccc(SC)nn2)cc1,x,114,30,84*,59*,46
O=[N+]([O-])c1ccc(C(O)CNC(=S)Nc2ccccc2)cc1 (centres undefined),1.2,0,100,2,10,89
CN(c1ccc(O)cc1)c1nc(-c2cccs2)cs1,7*,173*,101,4,-44,141*
CC(/C=N/NC(=O)c1cccs1)=C\c1ccccc1,8.5*,188*,75,32,-38,134*
COc1ccc(S(=O)(=O)N/N=C(/C)c2cccc(NC(=O)c3ccccc3Cl)c2)cc1,1,1,99,7,-3,103
CC(=O)Nc1ccc(N=Nc2c(C)[nH]n(C(N)=S)c2=O)cc1,1.5,5,103,5,-27,126
O=C1C=C(Nc2ccccc2)C(=O)c2ccccc21,8.2*,140*,100,1,-37,132*
COc1ccccc1NC(=O)Nc1ccc(Br)cn1,1.2,-2,110,-4,10,92
Cc1occc1C(=O)NNC(=S)Nc1ccccc1C(F)(F)F,0.95,108,102,-4,-36,133*
CC(C)CC(=O)Nc1ccc2oc(-c3cccnc3)nc2c1,2.1,50,96,10,-26,124
Clc1ccc(-c2nc3n(n2)Cc2ccccc2-3)cc1,6.1*,139*,96,8,-42,150*
Cc1cccc(S(=O)(=O)N2CN(Cc3ccco3)c3nc4ccccc4nc32)c1,0.82,-13,110,-1,-2,103
O=C(Nc1nc2ccc(F)cc2s1)c1ccccn1,0.43,30,22,96*,70*,35
COc1cccc(CNC(=O)c2cccc(Br)c2)c1,0.93,5,100,0,4,96
CSc1nc2nccc(-c3ccc4c(c3)OCO4)n2n1,1.2,-9,80,29,0,99
